One test concerns A-375. Briefly: Antiproliferative activtiy against human A375 cells assessed as growth inhibition after 48 hrs by MTT assay. It is filed as functional, cell-based. To be noted: A-375, 48 h. A digest of the protocol: (§1)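 15000 cells per well in 200µl medium, exposed to a range of concentrations for 48 h (compounds in DMSO, diluted in complete medium). MTT (20µl of 2.5 mg/ml) added for 2 h at 37°C, formazan dissolved in DMSO, OD read at 570 nm. Viability = OD test/OD control ×100. IC50 taken from the concentration–survival curve after blank subtraction.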

A further test relates to PC-3. Briefly: Antiproliferative activtiy against human PC3 cells assessed as growth inhibition after 48 hrs by MTT assay. In kind it is functional, cell-based. To be noted: PC-3, 48 h. A digest of the protocol: as §1
Background: Tetrazolium assays rely on reduction of a dye to a coloured formazan, in cell work by metabolically active cells.

The test system of test [1] is HL-60. Briefly: Antiproliferative activtiy against human HL60 cells assessed as growth inhibition after 48 hrs by MTT assay. It is filed as functional, cell-based. To be noted: HL-60, 48 h. A digest of the protocol:
as §1

Test [2] has as its system HL-60. The experiment in a line: Induction of apoptosis in human HL60 cells assessed as decrease in expression of cytochrome c in mitochondrial fraction after 6 hrs by Western blot analysis. It is filed as functional, cell-based. Put shortly:
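4×10^6 HL-60 cells treated for 6 h. Cytosolic fraction from a 2 min digitonin lysis then 12000g spin; mitochondrial fraction lysed in RIPA. Cytochrome c detected by western blot, with COX IV as the mitochondrial loading control and β-actin as the cytosolic loading control.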
In general terms: In western blotting, separated proteins are transferred to a membrane and probed.

The target in test [3] is Phosphatidylinositol 4,5-bisphosphate 3-kinase catalytic subunit alpha isoform (Homo sapiens) (UniProt P42336). The experiment in a line: Inhibition of PI3K p110 alpha in human HL60 cells assessed as inhibition of mTOR phosphorylation by Western blotting analysis. Conditions: HL-60. It is filed as cell-based. A digest of the protocol: (§2)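 Treated and untreated HL-60 cells spun at 400g at 4°C, washed in PBS and lysed in RIPA buffer for whole-cell lysate. 60 µg protein per lane run on SDS-PAGE and probed with primary antibodies. ECL chemiluminescence detection, with β-actin as the loading control.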

Test [4] concerns HL-60. The experiment in a line: Induction of apoptosis in human HL60 cells assessed as mitochondrial membrane potential loss after 6 hrs by RH 123 staining-based flow cytometer analysis. In kind it is functional, cell-based. A digest of the protocol:
(§3)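 1×10^6 HL-60 cells in 12-well plates, exposed to 5, 10 or 20 µM for 6 h. Rhodamine 123 added 30 min before the end. Cells collected at 400 g, washed once in PBS, and fluorescence read in the FL-1 channel of a flow cytometer.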

Test [5] has as its target Phosphatidylinositol 4,5-bisphosphate 3-kinase catalytic subunit alpha isoform (Homo sapiens) (UniProt P42336). Briefly: Inhibition of PI3K p110 alpha in human HL60 cells assessed as PARP 1 clevage by Western blotting analysis. It is filed as cell-based. To be noted: HL-60. A digest of the protocol:
as §2

Test [6] has as its system HL-60. Briefly: Inhibition of human ERK 1/2 expression in human HL60 cells by Western blotting analysis. It is filed as functional, cell-based. Put shortly:
as §2

Test [7] addresses Phosphatidylinositol 4,5-bisphosphate 3-kinase catalytic subunit alpha isoform (Homo sapiens) (UniProt P42336). Briefly: Inhibition of PI3K p110 alpha in human HL60 cells assessed as caspase 3 clevage by Western blotting analysis. In kind it is cell-based. To be noted: HL-60. A digest of the protocol:
as §2

For test [8] the target is unchanged. Briefly: Inhibition of PI3K p110 alpha in human HL60 cells assessed as inhibition of GSK3 beta phosphorylation by Western blotting analysis. It is filed as cell-based. To be noted: HL-60. Put shortly: as §2
Test [9] has the same target. The experiment in a line: Inhibition of PI3K p110 alpha in human HL60 cells assessed as effect on total AKT level by Western blotting analysis. It is filed as cell-based. To be noted: HL-60. A digest of the protocol:
as §2

Test [10] shares this target. The experiment in a line: Inhibition of PI3K p110 alpha in human HL60 cells assessed as inhibition of AKT phosphorylation at AKT S473 by Western blotting analysis. It is filed as cell-based. Conditions: HL-60. Put shortly: as §2
The target is the same in test [11]. Briefly: Inhibition of PI3K p110 alpha in human HL60 cells assessed as inhibition of AKT phosphorylation at T308 by Western blotting analysis. In kind it is cell-based. To be noted: HL-60. Put shortly:
as §2

Test [12] has as its system HL-60. Briefly: Cell cycle arrest in human HL60 cells assessed as accumulation at G0/G1 phase at 20 uM after 6 hrs using by propidium iodide staining by FACS analysis (reference value: 6%). In kind it is functional. A general note: A flow cytometer gives signals particle by particle.
In test [13] the target is Phosphatidylinositol 4,5-bisphosphate 3-kinase catalytic subunit alpha isoform (Homo sapiens) (UniProt P42336). Briefly: Inhibition of PI3K p110 alpha in human HL60 cells by Western blotting analysis. In kind it is cell-based. To be noted: HL-60. Put shortly: as §2
The subject of test [14] is HL-60. The experiment in a line: Cell cycle arrest in human HL60 cells assessed as accumulation at G0/G1 phase at 5 uM after 6 hrs using by propidium iodide staining by FACS analysis (reference value: 6%). It is filed as functional.
Test [15] relates to HL-60. Briefly: Cell cycle arrest in human HL60 cells assessed as accumulation at G0/G1 phase at 10 uM after 6 hrs using by propidium iodide staining by FACS analysis (reference value: 6%). In kind it is functional.
The test system of test [16] is HL-60. The experiment in a line: Induction of apoptosis in human HL60 cells assessed as early apoptotic cells at 20 uM after 6 hrs by Annexine V/propidium iodide staining-based FACS flow cytometry analysis (reference value: 4%). In kind it is functional.
Test [17] deals with HL-60. Briefly: Induction of apoptosis in human HL60 cells assessed as early apoptotic cells at 10 uM after 6 hrs by Annexine V/propidium iodide staining-based FACS flow cytometry analysis (reference value: 4%). It is filed as functional.
For test [18], the system named is HL-60. Briefly: Induction of apoptosis in human HL60 cells assessed as early apoptotic cells at 5 uM after 6 hrs by Annexine V/propidium iodide staining-based FACS flow cytometry analysis (reference value: 4%). It is filed as functional.
Test [19] relates to HL-60. Briefly: Induction of apoptosis in human HL60 cells assessed as late apoptotic cells at 20 uM after 6 hrs by Annexine V/propidium iodide staining-based FACS flow cytometry analysis (reference value: 2%). In kind it is functional.
Test [20] deals with HL-60. Briefly: Induction of apoptosis in human HL60 cells assessed as late apoptotic cells at 10 uM after 6 hrs by Annexine V/propidium iodide staining-based FACS flow cytometry analysis (reference value: 2%). In kind it is functional.
The test system of test [21] is HL-60. The experiment in a line: Induction of apoptosis in human HL60 cells assessed as late apoptotic cells at 5 uM after 6 hrs by Annexine V/propidium iodide staining-based FACS flow cytometry analysis (reference value: 2%). It is filed as functional.
Test [22] has as its system HL-60. The experiment in a line: Induction of apoptosis in human HL60 cells assessed as mitochondrial membrane potential loss at 20 uM after 6 hrs by RH 123 staining-based flow cytometer analysis (reference value: 6%). It is filed as functional. A digest of the protocol: as §3
Test [23] relates to HL-60. Briefly: Induction of apoptosis in human HL60 cells assessed as mitochondrial membrane potential loss at 5 uM after 6 hrs by RH 123 staining-based flow cytometer analysis (reference value: 6%). In kind it is functional. A digest of the protocol: as §3
In test [24] the test system is HL-60. Briefly: Induction of apoptosis in human HL60 cells assessed as mitochondrial membrane potential loss at 10 uM after 6 hrs by RH 123 staining-based flow cytometer analysis (reference value: 6%). In kind it is functional. Put shortly: as §3
The subject of test [25] is HL-60. Briefly: Induction of apoptosis in human HL60 cells assessed as change in nuclear morphology at 5 to 20 uM after 6 hrs by Hoechst 33258 staining-based inverted fluorescence analysis. It is filed as functional, cell-based. A digest of the protocol: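 HL-60 cells exposed for 6 h. Spun at 400 g, washed twice in PBS, stained 30 min at room temperature under subdued light with Hoechst 33258 (10 µg/ml in citrate/phosphate buffer with 0.05% Tween 20). Mounted in PBS:glycerol 1:1 and viewed by UV-excitation fluorescence microscopy for nuclear changes and apoptotic bodies.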

A short description of test [26]: Cytotoxicity against human FR2 cells after 48 hrs by MTT assay. In kind it is cell-based. To be noted: FR2, 48 h. A digest of the protocol: as §1
Test [27] concerns HL-60. Briefly: Induction of apoptosis in human HL60 cells assessed as change in cell morphology after 6 hrs.
The subject of test [28] is HL-60. The experiment in a line: Induction of apoptosis in human HL60 cells assessed as blebbing and shrinkage of cells at 5 to 20 uM after 6 hrs by phase contrast microscopy.

Activity calls are given as the source filed them. The calls are words filed in the database; no cut-off is given here. Where only a bound is given, the exact number is not on record here.

Chain of Phosphatidylinositol 4,5-bisphosphate 3-kinase catalytic subunit alpha isoform (Homo sapiens) (P42336 whole entry, canonical isoform): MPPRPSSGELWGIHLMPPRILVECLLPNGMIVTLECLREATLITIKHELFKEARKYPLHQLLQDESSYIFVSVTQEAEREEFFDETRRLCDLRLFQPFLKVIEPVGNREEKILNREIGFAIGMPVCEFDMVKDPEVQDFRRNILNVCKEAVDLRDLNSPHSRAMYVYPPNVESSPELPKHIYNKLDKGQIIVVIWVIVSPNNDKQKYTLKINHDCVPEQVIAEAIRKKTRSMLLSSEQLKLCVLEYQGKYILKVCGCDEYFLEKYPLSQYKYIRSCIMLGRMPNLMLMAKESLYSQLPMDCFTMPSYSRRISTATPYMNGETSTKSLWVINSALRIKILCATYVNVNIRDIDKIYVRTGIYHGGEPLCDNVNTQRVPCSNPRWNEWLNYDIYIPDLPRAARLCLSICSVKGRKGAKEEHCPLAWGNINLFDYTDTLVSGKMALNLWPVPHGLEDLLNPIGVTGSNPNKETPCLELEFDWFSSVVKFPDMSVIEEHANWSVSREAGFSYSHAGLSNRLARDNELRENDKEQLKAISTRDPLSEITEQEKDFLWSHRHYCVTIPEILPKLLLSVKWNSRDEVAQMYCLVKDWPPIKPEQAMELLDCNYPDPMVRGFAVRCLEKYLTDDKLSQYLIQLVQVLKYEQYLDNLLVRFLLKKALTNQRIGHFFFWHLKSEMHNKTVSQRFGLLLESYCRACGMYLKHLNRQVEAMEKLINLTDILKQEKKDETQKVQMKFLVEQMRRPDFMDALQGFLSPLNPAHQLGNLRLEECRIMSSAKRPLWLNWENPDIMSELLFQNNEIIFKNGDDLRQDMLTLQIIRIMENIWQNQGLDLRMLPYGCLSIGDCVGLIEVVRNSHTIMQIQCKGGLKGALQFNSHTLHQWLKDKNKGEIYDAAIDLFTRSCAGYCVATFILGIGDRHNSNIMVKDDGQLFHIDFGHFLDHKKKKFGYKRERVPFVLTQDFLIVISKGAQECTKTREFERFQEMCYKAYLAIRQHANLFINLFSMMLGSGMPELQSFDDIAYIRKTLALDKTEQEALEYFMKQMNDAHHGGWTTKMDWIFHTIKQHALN

A word on the IC50: it is the concentration needed to halve the response being measured. With `COc1ccc(CO[C@H]2C=C[C@H]3C/C=C\C[C@H](c4ccc(F)cc4)OC(=O)C[C@@H]2O3)cc1`, the figures for the IC50 in the test on A-375, in the test with PC-3 and in the test with HL-60 [1] were 4.76 µM, 2.23 µM and 8.83 µM, respectively.

For `CO[C@H]1C=C[C@H]2C/C=C\C[C@H](c3ccc(-c4ccccc4C(F)(F)F)cc3)OC(=O)C[C@@H]1O2`, the result in the test with HL-60 [2] and in the test on HL-60 [28] was Active. The inhibition entry in test [3], in [8], in test [10], in test [11] and in [13] was “Active” each time. Moreover, the Activity entry was “Dose-dependent effect” with HL-60 [4]; 37% with HL-60 [12]; 24% with HL-60 [14]; 30% with HL-60 [15]; 37% with HL-60 [16]; 32% with HL-60 [17]. Also, the Activity in the test on HL-60 [18] turned out to be 25%; in the test on HL-60 [19], 4%; with HL-60 [20] it was 4%; in the test on HL-60 [21] it was 3%; in the test with HL-60 [22] it was 62%; in the test on HL-60 [23], 21%. Also, the Activity in the test on HL-60 [24] is 36%; in the test with HL-60 [25], “Dose-dependent effect”; in the test on HL-60 [27], “Dose-dependent effect”. Moreover, the inhibition entry in [5] and in test [7] was “Dose-dependent effect” throughout. Also, the inhibition entry (in the test with HL-60 [6]; in test [9]) was “inactive” each time. Further, the IC50 with A-375 is 9.64 µM; in [26] it was at least 100 µM; with PC-3, 7.36 µM; in the test with HL-60 [1], 1.1 µM.

For the compound `O=C1C[C@@H]2O[C@@H](C=C[C@@H]2O)C/C=C\C[C@H](c2ccc(F)cc2)O1`, the IC50 in the test with A-375 was 20.8 µM; in the test with PC-3, 35.8 µM; in the test on HL-60 [1] it was 40.2 µM.

Regarding `CO[C@H]1C=C[C@H]2C/C=C\C[C@H](c3ccc(Br)cc3)OC(=O)C[C@@H]1O2`, the IC50 in the test with A-375 was determined as 5.45 µM; in the test with PC-3, 15.8 µM; with HL-60 [1] it was 10 µM.

As for `CCO[C@H]1C=C[C@H]2C/C=C\C[C@H](c3ccc(Cl)cc3)OC(=O)C[C@@H]1O2`, the IC50 in the test on A-375 turned out to be 4.9 µM; in the test on PC-3, 9.16 µM; in the test on HL-60 [1], 5.7 µM.

Consider `C[C@H]1CCC/C=C/[C@H]2CC[C@H](O)[C@H](CC(=O)O1)O2`, for which the IC50 in the test with HL-60 [1] amounted to 32.8 µM.

For `CCO[C@H]1C=C[C@H]2C/C=C\C[C@H](c3ccc(OC)cc3)OC(=O)C[C@@H]1O2`, the IC50 with A-375 was determined as 62.7 µM; in the test with PC-3 it was 56 µM; with HL-60 [1] it was 69.9 µM.

Regarding `COc1ccc(CO[C@H]2C=C[C@H]3C/C=C\C[C@H](c4ccc5ccccc5c4)OC(=O)C[C@@H]2O3)cc1`, the IC50 in the test on A-375 was above 100 µM; in the test with PC-3 it was 45.4 µM; in the test on HL-60 [1], 10.2 µM.

Regarding `O=C1C[C@@H]2O[C@@H](C=C[C@@H]2O)C/C=C\C[C@H](c2ccc3ccccc3c2)O1`, the IC50 with A-375 was found to be 50 µM; in the test with PC-3 it was 21.5 µM; in the test with HL-60 [1], 30.9 µM.

On to `CCO[C@H]1C=C[C@H]2C/C=C\CC[C@H](C)OC(=O)C[C@@H]1O2`, for which the IC50 with A-375 was 57 µM; with PC-3, 78 µM; in the test on HL-60 [1], 69.7 µM.

`C[C@H]1CCC/C=C/[C@H]2CC[C@H](O)[C@@H](CC(=O)O1)O2`: the IC50 in the test with HL-60 [1] is 81.2 µM.

(Values after ChEMBL document CHEMBL2407061, “Medicinal chemistry of dihydropyran-based medium ring macrolides related to aspergillides: selective inhibition of PI3Kα” (J Med Chem, 2013).)
